Hits are enriched below; roughly 4.9% of the tested compounds scored in any of these assays.
NF-kB neuron act – raises NF-kB expression in human neuronal cells; NF-kB reporter expression; active compounds read high; fold change at 12.5 µM; 190,000 tested, 1.6% active; AID 1239; in the data active = fold change above about 3.3
STAT1 act – STAT1 signaling activation; 200,000 tested, 2.6% active; NIH 3T3 STAT1-luciferase reporter, IFN-gamma, luminescence; 100% = IFN-gamma alone, no compound; activation (% of control), % at 5.5 µM;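 active = activation above the screen-wide mean activation plus 3 SD, cut at about 130% in these data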;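 also: raw ratio to IFN-gamma control signal so 100% means no change and 0% no light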
STAT3 inh-1 – STAT3 signaling inhibition; U3A cells, IL-6 STAT3-luciferase reporter, luminescence; host cell line lacks STAT1; inhibition, % at 5.5 µM; 190,000 tested, 0.89% active;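 active = inhibition above the mean inhibition across all screened compounds plus 3 SD, cut at about 44% in these data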;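 also: 0% = DMSO only wells and 100% = 100 µM nifuroxazide control wells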
STAT1 inh – STAT1 signaling inhibition; NIH 3T3 STAT1-luciferase reporter, IFN-gamma, luminescence; inhibition, % at 5.5 µM; 200,000 tested, 0.35% active;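 active = inhibition above a set limit, the mean inhibition across all tested compounds plus 3 SD, cut at about 34% in these data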;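 also: 0% = IFN-gamma with DMSO and 100% = IFN-gamma with 300 µM nifuroxazide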
APP 5'UTR act – APP 5'UTR luciferase reporter activation; 190,000 tested, 1% active; activation, % at 2 µM; SH-SY5Y APP 5'UTR luciferase reporter, luminescence; zero percent = DMSO vehicle wells; AID 1276;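 active = activation above a set limit, based on mean plus 3 SD of controls, cut at about 140% in these data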
STAT3 activator – increases IL-6 driven STAT3 reporter signal; U3A cells, IL-6 STAT3-luciferase reporter, luminescence; 100% = signal with IL-6 EC80 alone; 190,000 tested, 0.91% active; AID 871; activation (% of control), % at 5.6 µM;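 active = activation above the screen-wide mean of compound activation plus 3 SD, cut at about 130% in these data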;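 also: 0% = background luminescence of wells with medium and substrate only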
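Test system: human U3A cells carrying STAT3-luciferase construct; control set: IL-6-only wells as 100% reference; timing: compound pre-incubation 1 h before IL-6, then 6 h stimulation at 37 °C; also added: IL-6 stimulus at 33 ng/mL final; evaluation: % activation versus median of IL-6-stimulated wells; detection: reporter luminescence signal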
STAT3 inh-2 – STAT3 inhibition, confirmation assay | shares compounds with STAT3 inh-1 | U3A cells, IL-6 STAT3 luciferase reporter, luminescence; cell line lacks STAT1 | inhibition, % at 5.7 µM | 1,200 tested, 45% active | AID 1265;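 active = inhibition above the hit cutoff computed for the primary STAT3 screen, cut at about 44% in these data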;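 also: 0% = IL-6 plus DMSO and 100% = IL-6 plus nifuroxazide control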
NFkB inh STAT3ct – inhibits NF-kappaB, counter-screen to STAT3 inhibitors. 1,200 tested, 36% active. AID 1308. HEK293T NF-kB luciferase reporter, TNF-alpha induced. shares compounds with STAT3 inh-1. inhibition, % at 5.7 µM;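 active = inhibition above the mean of solvent-only control wells plus 3 SD, cutoff set per campaign, cut at about 13% in these data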;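 also: 0% = TNF-alpha with DMSO and 100% = TNF-alpha with MG high control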
STAT1 inh STAT3c – STAT1 inhibition in STAT3 inhibitor counter-screen; shares compounds with STAT3 inh-1; NIH 3T3 STAT1-luciferase reporter, IFN-gamma induced, luminescence; inhibition, % at 5.7 µM; 1,200 tested, 27% active;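 active = inhibition above the mean plus 3 SD of solvent-only control wells, limit set per screening run, cut at about 16% in these data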;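 also: 0% = DMSO with IFN-gamma and 100% = nifuroxazide control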
* = called active by the depositor; / = no result given.

SMILES | NF-kB neuron act | STAT1 act | STAT3 inh-1 | STAT1 inh | APP 5'UTR act | STAT3 activator | STAT3 inh-2 | NFkB inh STAT3ct | STAT1 inh STAT3c
Clc1ccc2ncc(-c3nnnn3-c3ccccc3)c(-c3ccccc3)c2c1 | 0.62 | 95 | 61* | 5 | 11 | 54 | 44* | 11 | 2
CC(=O)Nc1ccc(-c2csc(Nc3ccc(Cl)cn3)n2)cc1 | 1.2 | 118 | 52* | -20 | 28 | 60 | 46* | 5 | -18
C[n+]1c2n(c3ccccc31)N=C(c1ccc(-c3ccccc3)cc1)CS2 | 1.9 | 72 | 66* | 29 | 0 | 46 | 33 | 3 | 29*
Oc1ccc(-c2cn3cc(C(F)(F)F)ccc3n2)cc1 | 13* | 98 | 83* | 2 | 229* | 29 | 80* | 39* | 18*
Cc1c(Cl)cccc1NC(=O)CCC(=O)NNC(=O)c1ccccc1 | 0.99 | 103 | -5 | -4 | -2 | 107 | / | / | /
O/C(=C\c1ccc2ccccc2n1)c1ccc(O)cc1O | 8.1* | 96 | 61* | 4 | 158* | 52 | 29 | -21 | -88
O=[N+]([O-])c1cccc(C(=Nc2ccccc2)NO)c1 | 1 | 96 | 23 | 4 | 2 | 82 | / | / | /
CCN1CCN(C(=O)c2ccc(Cn3c(=O)[nH]c4cc(OC)c(OC)cc4c3=O)cc2)CC1 | 0.79 | 103 | -4 | -4 | 3 | 101 | / | / | /
Cc1cc(C)c(C)c(S(=O)(=O)N[C@@H](C)C(=O)OCC(N)=O)c1C | 1.1 | 96 | 4 | 5 | 83 | 101 | / | / | /
CC1CCC(C(C)C)C(OC(=O)Cn2c(-c3ccc(F)cc3)[n+](C)c3ccccc32)C1 (stereo not drawn) | 0.96 | 95 | 18 | 5 | 3 | 87 | / | / | /
Cc1cc(C(=O)CSc2nc(N)cc(=O)[nH]2)c(C)n1-c1ccc(OC(F)F)cc1 | 1.3 | 70 | 64* | 32 | -5 | 49 | 74* | 19* | 25*
CC[n+]1c(C=C2C=C(C)OC(C)=C2)sc2ccccc21 | 0.85 | 74 | 84* | 29 | -9 | 31 | 85* | 27* | 4
CCOC(=O)C1CCN(c2ncnc3c2cnn3-c2ccccc2)CC1 | 1.2 | 111 | 13 | -12 | 33 | 91 | / | / | /
Cc1cc(C)c2[nH]c(=O)c(CN(Cc3cccnc3)C(=S)NCCCN(C)C)cc2c1 | 0.79 | 100 | 10 | -2 | -10 | 98 | / | / | /
COc1ccccc1OCC(=O)c1[nH]c(C)c(C(C)=O)c1C | 0.76 | 88 | 56* | 14 | 2 | 59 | 46* | 5 | 12
O=C(COc1ccccc1C(=O)Nc1ccccc1)c1ccc(Br)cc1 | 1.2 | 106 | 25 | -10 | 9 | 83 | / | / | /
CCOc1cc(C(=S)N2CCOCC2)ccc1OS(=O)(=O)c1ccc(NC(C)=O)cc1 | 0.66 | 86 | 58* | 15 | -3 | 56 | 45* | 13 | 13
CCOC(=O)C(=O)c1cn(C2OCC(OC(C)=O)C(OC(C)=O)C2OC(C)=O)c2ccccc12 (stereo not drawn) | 1 | 99 | -6 | 2 | -16 | 107 | / | / | /
CC(C)C(=O)Nc1ccc(NC(=O)c2ccccn2)cn1 | 1.9 | 92 | 53* | 9 | 101 | 60 | 16 | -22 | -42
Cc1nc(C)c(CCNC(=O)c2ccccc2Br)s1 | 0.91 | 94 | -8 | 6 | 5 | 105 | / | / | /
CCC(C)C(NC(N)=O)C(=O)Nc1ccc(C(=O)OC)cc1 (stereo not drawn) | 1.1 | 93 | 17 | 6 | 4 | 91 | / | / | /
COc1cccc(-c2cc(C(=O)Nc3cc(C)n(Cc4ccc(Cl)cc4)n3)no2)c1 | 1 | 103 | 55* | -5 | 4 | 58 | 70* | 20* | -3
O=C(NCc1cccnc1)c1c[nH]c2cc3c(cc2c1=O)OCCO3 | 2 | 95 | 60* | 6 | 80 | 55 | 23 | -15 | -23
Cc1cc(/C=C2/SC(=S)N(c3cccc(C(F)(F)F)c3)C2=O)c(C)n1-c1cccnc1 | / | 79 | 78* | 28 | 14 | 34 | 84* | 33* | 31*
c1ccc(C2CC(c3ccccc3)n3c(nc4ccccc43)N2)cc1 (stereo not drawn) | 1.3 | 95 | 9 | 6 | 27 | 93 | / | / | /
SMILES | NF-kB neuron act | STAT1 act | STAT3 inh-1 | STAT1 inh | APP 5'UTR act | STAT3 activator | STAT3 inh-2 | NFkB inh STAT3ct | STAT1 inh STAT3c
CCOC(=O)c1ccc(NC(=S)Nc2ccc(Cl)cn2)cc1 | 1.4 | 109 | 26 | -10 | 23 | 86 | / | / | /
O=C(Oc1ccc(/C=N/Nc2ccccc2)cc1)c1ccccc1 | 2 | 101 | -6 | -1 | 0 | 106 | / | / | /
COC(=O)C(C)N(c1ccc(OC)cc1)S(C)(=O)=O (stereo not drawn) | 1.3 | 102 | 2 | -2 | 10 | 98 | / | / | /
Cc1cc(NCCCN2CCOCC2)n2nc(C)c(-c3ccccc3)c2n1 | 1 | 91 | -10 | 10 | 4 | 110 | / | / | /
CCCOc1ccc(/C=C/C(=O)Nc2ccc([N+](=O)[O-])cc2)cc1 | 1.2 | 103 | 72* | -3 | 9 | 46 | 36 | 15* | -11
COc1ccc(CNc2cc(C)nc3ncnn23)c(OC)c1 | 0.79 | 88 | 67* | 13 | 3 | 45 | 52* | 17* | 17*
Cc1csc(NC(=O)c2cc3c(s2)CCC3)n1 | 9.8* | 118 | 70* | -19 | 105 | 46 | 38 | -27 | -107
O=C(CSc1ccc2ccccc2c1)Nc1ccncc1 | 0.96 | 94 | 50* | 6 | 0 | 61 | 45* | -3 | -1
C=CC[n+]1c(-c2ccc(C)cc2)csc1Nc1ccc(NC(C)=O)cc1 | 0.56 | 69 | 63* | 33 | -50 | 50 | 52* | 18* | 15
CC(=O)Cc1nsc(NC(=O)c2cn(-c3ccccc3)nc2-c2ccc(Br)cc2)n1 | 1 | 99 | 7 | 1 | 10 | 96 | / | / | /
CC(C)C(=O)Nc1ccc2nn(-c3ccccc3)nc2c1 | 1.1 | 116 | 48* | -19 | 234* | 63 | 15 | -34 | -155
Cc1ccc(S(=O)(=O)Nc2nc3ccccc3s2)cc1 | 0.91 | 96 | -6 | 5 | 8 | 103 | / | / | /
Cc1cc(C)c(NC(=O)CSc2ccc(-c3cccnc3)nn2)c(C)c1 | 1.1 | 105 | -3 | -5 | 12 | 107 | / | / | /
OCCC1CN(Cc2nc3ccccc3s2)CCN1CCc1ccccc1 (stereo not drawn) | 1.3 | 95 | -5 | 4 | 2 | 109 | / | / | /
Cc1cc(C)n(-c2ccc(C(=O)NC3=NCCS3)cc2)n1 | 2 | 124 | 11 | -26 | 36 | 94 | / | / | /
CCC(C)n1c(SCc2ccccc2)nc2ccsc2c1=O (stereo not drawn) | 0.83 | 100 | 8 | 0 | 14 | 96 | / | / | /
CCCCCCCc1ccc(-c2ccc(O)cc2)nc1 | 1.1 | 107 | 54* | -10 | 27 | 56 | 62* | 0 | -12
